Shown are actives, neighbours in structure and some others; about 3.4% of the full set was active somewhere.
AHR act – AHR activators, primary screen, cell-based, luminescence, luciferase reporter, human. activation, % at 5 µM. Aryl hydrocarbon receptor (Homo sapiens), P35869. 320,000 tested, 2.5% active. AHR-responsive luciferase reporter cells; in the data active = activation above about 47%;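 note: 0% = vehicle wells and 100% = reference agonist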
Target sequence (P35869 whole entry, looked up): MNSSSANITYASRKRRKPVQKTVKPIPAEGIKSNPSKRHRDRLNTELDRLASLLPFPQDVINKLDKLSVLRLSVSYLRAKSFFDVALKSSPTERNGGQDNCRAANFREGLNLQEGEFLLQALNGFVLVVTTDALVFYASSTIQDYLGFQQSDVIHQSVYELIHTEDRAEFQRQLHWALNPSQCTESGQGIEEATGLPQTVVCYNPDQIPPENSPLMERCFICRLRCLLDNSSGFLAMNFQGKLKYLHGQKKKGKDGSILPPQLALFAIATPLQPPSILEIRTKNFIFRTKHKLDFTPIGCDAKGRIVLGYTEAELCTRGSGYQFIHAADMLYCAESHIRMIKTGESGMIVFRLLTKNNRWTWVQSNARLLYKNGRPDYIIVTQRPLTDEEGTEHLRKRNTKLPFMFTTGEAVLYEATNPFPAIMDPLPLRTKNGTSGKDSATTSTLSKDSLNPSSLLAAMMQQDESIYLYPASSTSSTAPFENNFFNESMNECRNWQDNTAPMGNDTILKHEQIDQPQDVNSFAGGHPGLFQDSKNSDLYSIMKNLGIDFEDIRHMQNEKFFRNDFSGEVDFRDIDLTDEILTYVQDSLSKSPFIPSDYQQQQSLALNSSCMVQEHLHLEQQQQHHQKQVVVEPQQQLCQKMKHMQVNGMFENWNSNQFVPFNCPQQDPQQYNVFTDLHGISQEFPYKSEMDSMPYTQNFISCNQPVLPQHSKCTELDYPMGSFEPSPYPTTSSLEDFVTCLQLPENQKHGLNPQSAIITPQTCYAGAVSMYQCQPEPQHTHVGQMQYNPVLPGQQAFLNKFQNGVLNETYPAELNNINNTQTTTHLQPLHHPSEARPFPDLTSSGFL
APOBEC3A inh – APOBEC3A ssDNA deaminase inhibitors, primary screen, selectivity assay for APOBEC3G inhibitor project, biochemical, FAM/TAMRA oligo cleavage fluorescence | DNA dC->dU-editing enzyme APOBEC-3A (Homo sapiens), P31941 | recombinant A3A, FAM/TAMRA ssDNA deamination fluorescence | inhibition, % at 20 µM | 330,000 tested, 0.41% active;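 active = at least 40% inhibition at 20 µM here, with at most 30% in a related deaminase screen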;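 note: plate controls were A3A with DMSO for no effect and wells lacking A3A enzyme for full effect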
PolyA inhibitor – polyadenylation inhibitors in yeast reporter cells, primary screen, luminescence, S. cerevisiae; S. cerevisiae SKY197-pL101 polyadenylation reporter, beta-gal luminescence; efflux-impaired pdr1/pdr3 knockout yeast; score 100 = 6 SD above DMSO; activity score, % at 12 µM; 300,000 tested, 0.02% active; AID 1875, 2009;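 active = lowest replicate activity score at least 50, where 100 means six control SD above control mean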;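 note: yeast exposed to compound for 9 h at 30 °C; higher score means more reporter readthrough which indicates perturbed polyadenylation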
UCH37 inh – inhibitors of human UCH37 deubiquitinase, primary screen, biochemical, Ub-AMC cleavage, fluorescence; Ubiquitin carboxyl-terminal hydrolase isozyme L5 (Homo sapiens), Q9Y5K5; purified proteasome/UCH37; inhibition, % (test concentration not listed); 330,000 tested, 0.33% active;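 active = mean inhibition over replicate wells above about 20%, limit read from the data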;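 note: 0% = compound-free wells with enzyme and 100% = wells lacking proteasome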
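Material: Human UCH37 enzyme supplied as purified proteasome complex | Schedule: 30 min compound-proteasome preincubation then 25 min substrate reaction, room temperature | Detection: AMC fluorescence from Ub-AMC cleavage, excitation 355 nm, emission 460 nm | Benchmarks: Wells without proteasome as full block, compound-free enzyme plus substrate as uninhibited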
A3G deaminase – APOBEC3G DNA deaminase inhibitors, primary screen, biochemical, fluorescence, single-stranded DNA substrate, uHTS; DNA dC->dU-editing enzyme APOBEC-3G (Homo sapiens), Q9HC16; recombinant A3G, ssDNA deamination FAM/TAMRA fluorescence; inhibition, % at 20 µM; 330,000 tested, 0.28% active; AID 493012, 2011;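 active = inhibition of at least 40% at 20 µM, with no more than 30% in the related APOBEC3A deaminase screen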;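 note: plate controls were DMSO wells with A3G for no effect and wells lacking A3G enzyme for full effect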
Arr AP2 block – inhibitors of beta-arrestin/AP2 binding, primary screen, biochemical, GPCR trafficking, flow cytometry; beta-arrestin 1 C-terminal peptide binding to AP2 beta2-adaptin appendage (human); FITC-arrestin peptide / GST-AP2 beads; AP2 beta2 appendage carries R879A mutation; inhibition, % at 10 µM; 340,000 tested, 0.31% active;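 active = inhibition above a set limit, near 3 SD of compounds lacking own fluorescence, cut at about 54% in these data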;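 note: plate controls were DMSO wells for no effect and 5 µM unlabelled arrestin peptide for full effect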
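system = GST-tagged AP2 beta2-adaptin appendage (R879A) on 4 µm glutathione beads | reagent = FITC-labelled arrestin peptide probe, 50 nM final | schedule = compound with beads 12 min RT, then probe 1 h RT | signal = HyperCyt-sampled flow cytometry, FL1 channel, ex 488/em 535 nm | read-out = percent response from loss of bead-bound FITC fluorescence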
* hit, by the source's call; i = inactive; nt = no result given.

SMILES	AHR act	APOBEC3A inh	PolyA inhibitor	UCH37 inh	A3G deaminase	Arr AP2 block
CC(=NO)c1ncc(C(F)(F)F)cc1Cl	nt	nt	nt	5	nt	nt
Cc1[nH]n(-c2ccccc2)c(=O)c1N=Nc1nccs1	86*	2	13	21*	-1	20
O=C(NC1CC1)C1=C[C@@H](c2ccc(C(F)(F)F)cc2)C[C@@H](OCCCCO)O1	12	-4	7	-1	-8	2
Clc1ccc(-c2nnc(-c3ccccc3Cl)o2)cc1	49*	0	-15	0	-5	23
O=C(/C=C/c1ccc2c(c1)OCO2)Nc1cccnc1	56*	-3	9	-40	-3	32
ClC(Cl)(Cl)c1nc(N/N=C/c2ccncc2)c2ccccc2n1	67*	0	2	nt	0	11
O=c1[nH]c(SCc2nc3ccccc3c(=O)n2-c2ccccc2)nc2ccccc12	55*	2	-14	1	0	20
COc1ccc(Br)cc1/C=N/N1C(=O)CSC1=S	49*	-6	11	nt	-3	16
COc1ccc(C(=O)NNC(=O)c2cccc(S(=O)(=O)N3CCOCC3)c2)cc1	2	5	nt	4	-3	4
CC(=NO)C(C)(C)Nc1ccc(Cl)cc1	nt	nt	nt	2	nt	nt
COc1ccc(-c2csc(N(CCCN(C)C)C(=O)c3ccccc3C)n2)cc1	3	-5	2	4	31	6
N=c1n(CCN2CCCCC2)c2ccccc2n1CC(=O)c1ccc(Cl)c(Cl)c1	111*	6	-5	nt	6	10
COc1cc(NC(=O)C2CCCO2)c(OC)cc1NC(=O)c1ccccc1 (configuration not stated)	78*	2	8	4	-4	-3
Cc1ccc(N/C=C(\C#N)c2ccc(OCCCF)cc2)cc1	53*	-5	-4	6	-5	-11
Fc1ccc(/C=C\c2nccc3c2[nH]c2ccccc23)cc1	35	-2	-29	-179	-6	-16
CCOC(=O)C1=C(COC(=O)c2sccc2C)NC(=O)NC1C (configuration not stated)	-1	-1	nt	1	-6	25
CC(Nc1nc(-c2ccc(F)cc2)cs1)c1nc2cc(Cl)c(Cl)cc2n1CCCO (configuration not stated)	72*	0	21	3	0	2
CCCOC(=O)Nc1nc2ccccc2o1	31	9	-10	1	-1	18
O=C(NN=Cc1ccc(O)c(O)c1)NN=Cc1ccc(O)c(O)c1	nt	nt	nt	6	nt	nt
COC(=O)CCC(=O)NNC(=O)c1cccc(Br)c1	6	-1	-7	6	-5	11
O=C(CNC(=O)C(c1ccccc1)c1ccccc1)NN=Cc1ccc(O)c([N+](=O)[O-])c1	nt	nt	nt	10	nt	nt
CC(C)=CCc1c(O)cc2c(c1O)C(=O)CC(c1ccccc1)O2 (configuration not stated)	51*	-2	-13	2	-10	-5
CC(CC(=O)Nc1ccc2c(c1)OCCO2)=NNC(=O)Cc1ccc(Cl)cc1	nt	nt	nt	2	nt	nt
CN=c1scc(-c2ccccc2F)n1/N=C(\C)c1cccnc1	78*	-3	-9	nt	-7	6
COc1ccccc1-c1nc2c3ccccc3nc(=S)n2[nH]1	68*	-5	3	5	-9	6
SMILES	AHR act	APOBEC3A inh	PolyA inhibitor	UCH37 inh	A3G deaminase	Arr AP2 block
O=C(N/N=C/c1ccncc1)c1cccs1	13	-1	4	nt	-5	1
C=CCn1c(CNc2ccc(C)cc2)nnc1SCC(=O)NN=Cc1ccc(O)cc1	nt	nt	nt	5	nt	nt
COc1cc(C=NN=C(N)N)ccc1OCc1ccc(Cl)cc1	nt	nt	nt	3	nt	nt
Cc1ccc(/C=C\c2nccc3c2[nH]c2ccccc23)cc1	51*	9	-6	-231	6	17
COc1ccccc1C(=O)ON=C(C)c1ccc(N2C(=O)C3CCCCC3C2=O)cc1 (configuration not stated)	nt	nt	nt	0	nt	nt
CC(=O)c1c(C)[nH]c(C(=O)CSc2nnc(-c3ccco3)n2Cc2ccccc2)c1C	69*	-1	0	5	-5	-12
O=C(Cn1cnc2ccccc2c1=O)NCc1ccc2c(c1)OCO2	1	2	nt	-4	-3	-7
COc1ccccc1NC(=O)c1cc2ccccc2nc1C	57*	0	8	3	0	28
O=c1[nH]c2ccccc2nc1/C=C/c1ccccc1	57*	-3	-18	-98	-8	13
Cc1ccc(C=Nn2c(C)nc3ccccc3c2=O)s1	nt	nt	nt	5	nt	nt
CCC(C)[C@H](N)C(=O)NCC1CCC(C(=O)N[C@@H](Cc2ccccc2)C(=O)O)CC1 (some centres not stated)	nt	nt	nt	1	nt	nt
COc1ccc([N+](=O)[O-])cc1C=NNC(=O)c1nonc1N	nt	nt	nt	0	nt	nt
Cn1c(N=NC(=O)c2ccccc2)c(O)c2ccccc21	96*	1	-19	8	3	2
CCc1ccc(N/C(N)=N/c2nc(CSc3ncccn3)cc(=O)[nH]2)cc1	50*	0	-7	6	-7	13
O=C(NC1CCCCC1)c1ccc([N+](=O)[O-])o1	1	-4	-13	3	-1	16
COc1cccc(-c2nnc3sc(-c4cccs4)nn23)c1	-19	-6	nt	-6	-8	3
COc1cc(-c2ccc(Nc3ccccc3C(=O)O)c(OC)c2)ccc1Nc1ccccc1C(=O)O	nt	12	nt	25*	11	32
COc1cc(-c2nc3ccccc3c(=O)n2N)cc(OC)c1OC	16	1	0	-2	-6	-1
COc1cc2c(C)nc3onc(-c4ccccc4)c3c2cc1OC	71*	0	-30	-25	0	-5
Cc1ccccc1OCc1nc2ccccc2c(=O)n1N=Cc1cn[nH]c1-c1ccc(Br)cc1	nt	nt	nt	1	nt	nt
COc1cccc(Nc2ncnc3sccc23)c1	52*	1	-5	3	-6	-1
CC(CCc1ccccc1)=NNC(=O)COc1ccccc1C	nt	nt	nt	-1	nt	nt
Cn1c(=O)cc(SCC(=O)Nc2ccccn2)c2ccccc21	62*	1	6	3	0	nt
COc1ccccc1/C=C/C(=O)c1ccc(Cl)cc1	91*	0	-8	3	-5	11
COc1ccccc1OCCn1cc(/C=N/NC(N)=S)c2ccccc21	69*	-4	-18	nt	-15	4
